Source: ChEMBL document CHEMBL4406880, “Design, synthesis, and bioactivity of dihydropyrimidine derivatives as kinesin spindle protein inhibitors” (Bioorg Med Chem, 2019)

Columns and labels:
Type in all cases: functional
OVCAR-4 = assay: Growth inhibition of human OVCAR4 cells assessed as cell viability at 0.001 uM incubated for 48 hrs by sulforhodamine B assay relative to control; conditions: OVCAR-4, 48 h, read-out: Activity
U-251 = assay: Growth inhibition of human U251 cells incubated for 48 hrs by sulforhodamine B assay; conditions: U-251, 48 h
Outline: (§1)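 NCI-60 five-dose SRB assay. Cells were exposed for 48 h to tenfold dilutions of 0.01, 0.1, 1, 10 and 100 µM, in RPMI 1640 with 5% FBS. Plates fixed with TCA at the time of drug addition served as the time-zero reference. GI50 is the concentration giving a 50% reduction in net growth. TGI is total growth inhibition. LC50 is a net 50% loss of the initial cells.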

HL-60(TB) = assay: Growth inhibition of human HL-60(TB) cells assessed as cell viability at 0.001 uM incubated for 48 hrs by sulforhodamine B assay relative to control; conditions: HL-60, 48 h, read-out: Activity
SK-OV-3 = assay: Growth inhibition of human SKOV3 cells assessed as cell viability at 0.001 uM incubated for 48 hrs by sulforhodamine B assay relative to control; conditions: SK-OV-3, 48 h, read-out: Activity
TK-10 = assay: Growth inhibition of human TK10 cells assessed as cell viability at 0.001 uM incubated for 48 hrs by sulforhodamine B assay relative to control; conditions: TK-10, 48 h, read-out: Activity
CCRF-CEM = assay: Growth inhibition of human CCRF-CEM cells incubated for 48 hrs by sulforhodamine B assay
Outline: (§2)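 NCI-60 five-dose mode: five tenfold dilutions (0.01, 0.1, 1, 10, 100 µM) are applied for 48 h to cells in RPMI 1640 with 5% FBS at 37 °C. Endpoint is TCA fixation with sulforhodamine B read at 515 nm. % growth comes from the 0 h and control absorbances. GI50 is the concentration giving a 50% reduction in net cell growth.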

LOX IMVI = assay: Growth inhibition of human LOXIMVI cells assessed as cell viability at 0.001 uM incubated for 48 hrs by sulforhodamine B assay relative to control; conditions: read-out: Activity
BT-549 = assay: Growth inhibition of human BT549 cells assessed as cell viability at 1 uM incubated for 48 hrs by sulforhodamine B assay; conditions: BT-549, 48 h, read-out: Activity
OVCAR-3 [1] = assay: Growth inhibition of human OVCAR3 cells incubated for 48 hrs by sulforhodamine B assay; conditions: OVCAR-3, 48 h
Outline: (§3)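 NCI-60 five-dose SRB assay in RPMI 1640 with 5% FBS, 37 °C, 5% CO2. Compound given at five tenfold dilutions, 0.01–100 µM, for 48 h. Adherent cells fixed with TCA, suspension cells with 16% final TCA. Bound SRB read at 515 nm and growth calculated against time-zero and untreated controls. GI50 taken from dose–response curves as the concentration giving a 50% decrease in net cell growth.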

MCF7 = assay: Growth inhibition of human MCF7 cells assessed as cell viability at 0.1 uM incubated for 48 hrs by sulforhodamine B assay; conditions: MCF7, 48 h, read-out: Activity
HCT-116 = assay: Growth inhibition of human HCT116 cells incubated for 48 hrs by sulforhodamine B assay; conditions: HCT-116, 48 h; outline: as §2
OVCAR-8 = assay: Growth inhibition of human OVCAR8 cells assessed as cell viability at 1 uM incubated for 48 hrs by sulforhodamine B assay; conditions: OVCAR-8, 48 h, read-out: Activity
SNB-19 = assay: Growth inhibition of human SNB19 cells assessed as cell viability at 100 uM incubated for 48 hrs by sulforhodamine B assay; conditions: SNB-19, 48 h, read-out: Activity
MDA-MB-468 = assay: Growth inhibition of human MDA-MB-468 cells incubated for 48 hrs by sulforhodamine B assay; conditions: MDA-MB-468, 48 h; outline: as §3
SN12C = assay: Growth inhibition of human SN12C cells incubated for 48 hrs by sulforhodamine B assay
Outline: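 NCI-60 five-dose assay, SRB end-point, same culture conditions. Compound is tested at tenfold dilutions of 0.01, 0.1, 1, 10 and 100 µM for 48 h at 37 °C, with DMSO/PBS vehicle controls. Percentage growth at each concentration is taken against untreated cells and a time-zero plate. GI50 is 50% net growth decrease, TGI is total growth inhibition, and LC50 is 50% loss of initial cells.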

DU-145 = assay: Growth inhibition of human DU145 cells assessed as cell viability at 100 uM incubated for 48 hrs by sulforhodamine B assay; conditions: DU-145, 48 h, read-out: Activity
HCC 2998 = assay: Growth inhibition of human HCC2998 cells assessed as cell viability at 100 uM incubated for 48 hrs by sulforhodamine B assay; conditions: HCC 2998, 48 h, read-out: Activity
OVCAR-5 = assay: Growth inhibition of human OVCAR5 cells assessed as cell viability at 1 uM incubated for 48 hrs by sulforhodamine B assay; conditions: OVCAR-5, 48 h, read-out: Activity
Hs-578T = assay: Growth inhibition of human Hs 578T cells assessed as cell viability at 100 uM incubated for 48 hrs by sulforhodamine B assay; conditions: read-out: Activity
IGROV-1 = assay: Growth inhibition of human IGROV1 cells assessed as cell viability at 100 uM incubated for 48 hrs by sulforhodamine B assay; conditions: IGROV-1, 48 h, read-out: Activity
OVCAR-3 [2] = assay: Growth inhibition of human OVCAR3 cells assessed as cell viability at 100 uM incubated for 48 hrs by sulforhodamine B assay; conditions: OVCAR-3, 48 h, read-out: Activity
UO-31 = assay: Growth inhibition of human UO31 cells incubated for 48 hrs by sulforhodamine B assay; conditions: UO-31, 48 h; outline: as §1
[3] = read-out: LC50 (the source's name)
[4] = read-out: pLC50 (the source's name) (converted)

**Q.** `CC1=C(C(=O)OCc2ccccc2)C(c2ccc3c(c2)OCO3)n2c(nc3ccccc32)N1` (racemic) was tested. Which viability at 0.001 µM (OVCAR-4) did it give?
**A.** 82%

**Q.** What about the GI50 (U-251; read-out: GI50) of the same molecule?
**A.** 460 nM

**Q.** And the LC50 (U-251; read-out: LC50)?
**A.** > 100000 nM

**Q.** And the TGI (U-251; read-out: TGI)?
**A.** > 100000 nM

**Q.** And the GI50 (U-251; read-out: pGI50 (converted))?
**A.** 427 nM

**Q.** What about the LC50 (U-251; read-out: pLC50 (converted)) of the same molecule?
**A.** > 100000 nM

**Q.** What about the TGI (U-251; read-out: pTGI) of the same molecule?
**A.** > 100000 nM

**Q.** And the viability at 0.001 µM (HL-60(TB))?
**A.** 95%

**Q.** What about the viability at 0.001 µM (SK-OV-3) of the same molecule?
**A.** 99%

**Q.** And the viability at 0.001 µM (TK-10)?
**A.** 92%

**Q.** And the GI50 (CCRF-CEM; read-out: GI50)?
**A.** 410 nM

**Q.** What about the CC50 (CCRF-CEM; [3]) of the same molecule?
**A.** > 100000 nM

**Q.** And the TGI (CCRF-CEM; read-out: TGI)?
**A.** > 100000 nM

**Q.** And the GI50 (CCRF-CEM; read-out: pGI50 (converted))?
**A.** 407 nM

**Q.** And the CC50 (CCRF-CEM; [4])?
**A.** > 100000 nM

**Q.** And the TGI (CCRF-CEM; read-out: pTGI)?
**A.** > 100000 nM

**Q.** And the viability at 0.001 µM (LOX IMVI)?
**A.** 93%

**Q.** And the viability at 1 µM (BT-549)?
**A.** 49%

**Q.** And the GI50 (OVCAR-3 [1]; read-out: GI50)?
**A.** 260 nM

**Q.** What about the CC50 (OVCAR-3 [1]; [3]) of the same molecule?
**A.** > 100000 nM

**Q.** And the TGI (OVCAR-3 [1]; read-out: TGI)?
**A.** 1090 nM

**Q.** What about the GI50 (OVCAR-3 [1]; read-out: pGI50 (converted)) of the same molecule?
**A.** 257 nM

**Q.** What about the CC50 (OVCAR-3 [1]; [4]) of the same molecule?
**A.** > 100000 nM

**Q.** And the TGI (OVCAR-3 [1]; read-out: pTGI (converted))?
**A.** 1100 nM

**Q.** What about the viability at 0.1 µM (MCF7) of the same molecule?
**A.** 87%

**Q.** And the GI50 (HCT-116; read-out: GI50)?
**A.** 470 nM

**Q.** And the LC50 (HCT-116; read-out: LC50)?
**A.** > 100000 nM

**Q.** What about the TGI (HCT-116; read-out: TGI) of the same molecule?
**A.** > 100000 nM

**Q.** And the GI50 (HCT-116; read-out: pGI50 (converted))?
**A.** 479 nM

**Q.** And the LC50 (HCT-116; read-out: pLC50 (converted))?
**A.** > 100000 nM

**Q.** And the TGI (HCT-116; read-out: pTGI)?
**A.** > 100000 nM

**Q.** And the viability at 1 µM (OVCAR-8)?
**A.** 38%

**Q.** What about the viability at 100 µM (SNB-19) of the same molecule?
**A.** 28%

**Q.** What about the GI50 (MDA-MB-468; read-out: GI50) of the same molecule?
**A.** 270 nM

**Q.** And the CC50 (MDA-MB-468; [3])?
**A.** > 100000 nM

**Q.** And the TGI (MDA-MB-468; read-out: TGI)?
**A.** > 100000 nM

**Q.** What about the GI50 (MDA-MB-468; read-out: pGI50 (converted)) of the same molecule?
**A.** 269 nM

**Q.** What about the CC50 (MDA-MB-468; [4]) of the same molecule?
**A.** > 100000 nM

**Q.** And the TGI (MDA-MB-468; read-out: pTGI)?
**A.** > 100000 nM

**Q.** And the CC50 (SN12C; [3])?
**A.** > 100000 nM

**Q.** What about the TGI (SN12C; read-out: TGI) of the same molecule?
**A.** > 100000 nM

**Q.** And the CC50 (SN12C; [4])?
**A.** > 100000 nM

**Q.** And the TGI (SN12C; read-out: pTGI)?
**A.** > 100000 nM

**Q.** And the viability at 100 µM (DU-145)?
**A.** 41%

**Q.** What about the viability at 100 µM (HCC 2998) of the same molecule?
**A.** 46%

**Q.** What about the viability at 1 µM (OVCAR-5) of the same molecule?
**A.** 52%

**Q.** And the viability at 100 µM (Hs-578T)?
**A.** -24%

**Q.** And the viability at 100 µM (IGROV-1)?
**A.** 29%

**Q.** And the viability at 100 µM (OVCAR-3 [2])?
**A.** -10%

**Q.** What about the GI50 (UO-31; read-out: GI50) of the same molecule?
**A.** 590 nM

**Q.** What about the CC50 (UO-31; [3]) of the same molecule?
**A.** > 100000 nM

**Q.** And the GI50 (UO-31; read-out: pGI50 (converted))?
**A.** 589 nM

**Q.** What about the CC50 (UO-31; [4]) of the same molecule?
**A.** > 100000 nM

**Q.** And the TGI (UO-31; read-out: pTGI (converted))?
**A.** 63100 nM
